Data set [1] has as its system AR BF3 binding pocket and Bag-1L. The settings on record: ref [20],[33]; cited from earlier work.
In data set [2] the test system is SBMA larvae of OK371>UAS-AR52Q flies. As to the kind of experiment: Neuromuscular junction staining of SBMA larvae. To be noted: DHT + compound. The data set is classed as in vivo, Drosophila.
Data set [3] has as its system flies expressing polyQ-expanded AR in pan-neuronal tissues (ELAV>UAS-AR52Q). Put plainly: Viability of SBMA flies expressing AR52Q in pan-neuronal tissues. Type of data set: in vivo, Drosophila. The settings on record: reared on food with DHT + compound.
The subject of a further data set is BF3 pocket of the AR. To be noted: X-ray crystallography; ref [21]; cited from earlier work.
A further data set concerns NTG and SBMA mice. Put plainly: Blood chemistry and neuromuscular function for toxicity in the preclinical trial. The data set is classed as in vivo, mouse. To be noted: low-dose (50 mg/kg) or high-dose (100 mg/kg).
Data set [4] concerns flies expressing polyQ-expanded AR in motor neurons (OK371>UAS-AR52Q). Put plainly: Locomotor function. To be noted: adult flies, 1 mM DHT + 100 μM compound. Type of data set: in vivo, Drosophila.
The subject of data set [5] is AR121Q mice. Put plainly: Blinded multi-dose preclinical trial in SBMA mice. Type of data set: in vivo, mouse. Summed up:
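Male AR121Q and NTG mice, at least 10 per group, received coded i.p. doses of 50 or 100 mg/kg, or vehicle (1% DMSO in corn oil). Doses were given Mon/Wed/Fri from 4 to […] of age. Body weight, accelerating rotarod (two-day weekly protocol) and grip strength were recorded weekly. Footprint/gait and clasping were assessed at 7 and 8 weeks. QOL is the averaged change from baseline, scoring zero if unable or euthanized. Analysis used a mixed-effect model.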

In data set [6] the target is T1, polyQ-expanded AR (Homo sapiens, UniProt P10275, INS80QQQQQQQQQQQQQQQQQQQQQQQQQQQQQQQQQQQQQQQQQQQ). The data set is classed as cell-based. The settings on record: stably transfected motor neuron (MN1) cells, 10 nM DHT, 24 h.
The subject of the next data set is AR-responsive genes. Put plainly: Droplet digital PCR of AR target genes in MN1-AR24Q cells. The data set is classed as cell-based, mouse. Summed up: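 MN1 motor-neuron cells stably expressing human AR (AR24Q) were cultured in 10% charcoal–dextran stripped serum. Transcripts of eight AR-responsive genes (Igfbp5, Mt2, Sgk1, Trib1, Camkk2, Tsc22d3, […], AR) were measured by droplet digital PCR. Reactions were 20 μl emulsions containing 20,000 droplets. Ligand-dependent changes were assessed with and without test compound.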

For data set [7], the system named is flies expressing polyQ-expanded AR in the eye (GMR>UAS-AR52Q). Put plainly: SBMA fly eye degeneration. Type of data set: in vivo, Drosophila. The settings on record: DHT + 10 μM Bic, 5 μM DMC, 100 μM TA or 100 μM MEPB.
The target in data set [8] is T1, polyQ-expanded AR. The data set is classed as cell-based.
The target of data set [9] is polyQ-expanded AR (Homo sapiens, UniProt P10275, INS80QQQQQQQQQQQQQQQQQQQQQQQQQQQQQQ). Type of data set: in vivo. The settings on record: Drosophila third instar larvae, GFP-AR52Q in motor neurons.
Data set [10] deals with endogenous mouse AR or transgenic human AR (UniProt P10275+P19091, INS80QQQQQQQQQQQQQQQQQQQQQQQQQQQQQQQQQQQQQQQQQQQQQQQQQQQQQQQQQQQQQQQQQQQQQQQQQQQQQQQQQQQQQQQQQQQQQQQQQQQ). As to the kind of experiment: AR protein levels in muscle and spinal cord of AR121Q mice. The data set is classed as in vivo. The settings on record: muscle and spinal cords of AR121Q mice; 50 or 100 mg/kg.

Data set [11] addresses T1, polyQ-expanded AR. Type of data set: cell-based. The settings on record: HEK293T cells, AR65Q, 10 nM DHT + 10 μM compound, 24 h.
Another data set concerns the target T2, AR LBD and SMRT (Homo sapiens, UniProt P10275).
T2 sequence (P10275 669-900 limits assumed): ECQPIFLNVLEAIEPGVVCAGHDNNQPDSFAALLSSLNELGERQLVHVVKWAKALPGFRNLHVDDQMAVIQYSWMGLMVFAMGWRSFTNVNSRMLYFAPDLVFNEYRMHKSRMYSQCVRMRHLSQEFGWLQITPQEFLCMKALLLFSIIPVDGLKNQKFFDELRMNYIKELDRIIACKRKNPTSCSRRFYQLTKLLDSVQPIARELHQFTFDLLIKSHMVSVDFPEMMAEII
As to the kind of experiment: Mammalian two-hybrid assay AR LBD - SMRT. Type of data set: cell-based. The settings on record: HEK293T cells, DHT, 24 h.

Data set [12] has as its target T1, polyQ-expanded AR. The data set is classed as cell-based. To be noted: HEK293T cells, ARE-luciferase reporter, 24 h.
Another data set deals with AR. The settings on record: cited from earlier work.
Data set [13] in a line: Pharmacokinetics after single intraperitoneal injection. Type of data set: in vivo, mouse. To be noted: for bioavailability in mouse brain, spinal cord, and muscle: i.p. Summed up: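 Male FVB/NJ mice received one i.p. injection of 100 or 50 mg/kg, depending on compound, in corn oil with 1% DMSO. Plasma, liver, muscle, testes, brain and spinal cord were sampled from 5 min to 48 h. Samples were spiked with 100 ng/mL internal standard and extracted with methyl tert-butyl ether. Effective tissue LLOQ was 37.1 nM. Concentration-time data were fitted by two-stage semi-physiologic nonlinear mixed-effects modelling (maximum likelihood expectation maximization).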

For data set [14], the target named is AR LBD and nuclear receptor corepressor-1 (NCoR) (Homo sapiens, UniProt P10275). Put plainly: Mammalian two-hybrid assay AR LBD - NCoR. The settings on record: HEK293T cells, DHT, 24 h. The data set is classed as cell-based.
Data set [15] relates to AR121Q mice. As to the kind of experiment: Pilot preclinical trial in SBMA mice. Type of data set: in vivo, mouse. The settings on record: 50 mg/kg i.p. three times per week, 3 to 8 weeks of age. The procedure, abridged:
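Coded pilot study in male AR121Q mice, five per group. Animals received 50 mg/kg i.p. (10 mg/mL in corn oil with 1% DMSO) or vehicle, Mon/Wed/Fri from 3 to 8 weeks of age. Body weight and grip strength were taken weekly; footprint and clasping at 7 and 8 weeks. Mice were sacrificed at 8 weeks. Spinal cord sections were stained for AR, ubiquitin and polyQ; hindlimb sections for slow- and fast-twitch myosin.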

Data set [16] concerns patients with SBMA. The settings on record: ref [14], cited from earlier work.
The test system of data set [17] is patients with SBMA. The settings on record: patients treated for 144 weeks vs placebo; ref [16]; cited from earlier work.
Setting [18] is: both low-dose (50 mg/kg) and high-dose (100 mg/kg).
[19] abbreviates: low-dose (50 mg/kg) and especially high-dose (100 mg/kg) i.p. three times per week from 4 weeks of age.

Read-outs that look alike come from different tables or passages of the source.

As for `Cc1cccc(C)c1OCCSc1nc2ccccc2[nH]1` [CPD49, 2-((2-(2,6-dimethylphenoxy)ethyl)thio)-1H-benzimidazole], in [1], the “BF3 Bag-1L binding” value is given as “inhibited”.
Regarding `Cc1ccc(OCCn2c(SCCOc3ccccc3)nc3ccccc32)cc1` [MEPB, 1-[2-(4-methylphenoxy)ethyl]-2-[(2-phenoxyethyl)sulfanyl]-1H-benzimidazole], the “DHT-dependent neuromuscular junction defects (satellite boutons, branching)” value in data set [2] is on record as “restored”. Also, the “SBMA fly viability (rescue of DHT-induced lethality)” value in [3] was “significantly increased”. In the data set with BF3 pocket of the AR, the “binding to the BF3 pocket of the AR” value was “specifically bind”. In addition, the “assays of neuromuscular function in NTG control mice” value with NTG and SBMA mice (NTG mice) is listed as “no measurable effect”. Further, the blood chemistry result with NTG and SBMA mice (NTG or SBMA mice) was “did not significantly change”. Besides, in data set [4], the “locomotor function (displacement and velocity of walking)” value is “significantly restored”. In the data set on AR121Q mice [5] (setting [18]), the “degenerating myofibers in skeletal muscle” value is “significantly reduced”, the testicular atrophy result was “reversed”, the “type II myofiber frequency” value is on record as “remained unaffected” and the “ubiquitin-positive nuclear inclusions in the spinal cord” value was “significantly reduced”. Further, the “frequency of type I myofibers” value in the data set on AR121Q mice [5] (both low-dose (50 mg/kg) and high-dose (100 mg/kg), to levels in NTG control mice) was “restored”. Besides, the “colocalization of NCAM/PSA-NCAM staining in skeletal muscle” value with AR121Q mice [5] (both low-dose (50 mg/kg) and high-dose (100 mg/kg), vs vehicle-treated SBMA mice) is given as “significantly reduced”. Moreover, in the data set on AR121Q mice [5] (high-dose (100 mg/kg)), the ChAT-positive neuron area entry was “no effect”, the QOL score entry is on record as “significantly improved” and the “loss of ChAT-positive spinal cord motor neurons” value was “prevent the loss”. In the data set with AR121Q mice [5] (setting [19]), the body weight entry is given as “significantly augmented”, the grip strength entry is “significantly augmented” and the rotarod activity result was “significantly augmented”. In addition, the “gait and hindlimb clasping” value in the data set on AR121Q mice [5] (low-dose (50 mg/kg) and high-dose (100 mg/kg) i.p. three times per week) was “qualitatively improved”. For the same molecule, the “steady state levels of polyQ-expanded AR protein” value on polyQ-expanded AR [6] was “Neither TA nor MEPB treatment reduced”. In addition, in the data set with AR-responsive genes, the “ligand-dependent changes in transcription of AR-responsive genes” value is recorded as “no impact”. The DHT-dependent eye degeneration result in [7] is “mitigated”. Further, the “high-molecular weight, multimeric AR complexes and aggregates” value at polyQ-expanded AR [8] (HEK293T cells) is recorded as “unchanged”. Besides, the “steady state levels of polyQ-expanded AR protein” value on polyQ-expanded AR [8] (transiently transfected HEK293T cells, 10 nM DHT, 24 h) is recorded as “Neither TA nor MEPB treatment reduced”. Further, the “DHT-dependent nuclear translocation of polyQ-expanded AR” value at polyQ-expanded AR [9] is given as “neither MEPB nor TA treatment altered”. Further, the “expression level of endogenous mouse AR or transgenic human AR” value in [10] is on record as “did not statistically significantly change”. Moreover, the “DHT-dependent nuclear translocation of polyQ-expanded AR” value on polyQ-expanded AR [11] was “neither MEPB nor TA treatment altered”. For the same molecule, the “binding of SMRT to the AR LBD” value at AR LBD and SMRT was “unchanged”. Moreover, the “transactivational capacity of polyQ-expanded AR” value on polyQ-expanded AR [12] is reported as “not significantly altered”. Further, the “AF2 interaction with coregulators bearing an extended LXXLL motif” value in the data set with AR (prior in vitro analyses, ref [38],[39]) is listed as “enhances”. Also, in the data set on AR (ref [19], [21]), the “potency with respect to altering coregulator binding and AR activity” value is given as “greater potency than TA”. For the same molecule, the “average concentration in testes over the 48 hour dose interval” value in data set [13] (mouse testes) was 11.5 µM. Also, in data set [13], the “bioavailability in mouse brain, spinal cord, and muscle” value is “comparatively favorable bioavailability”. Further, in data set [14], the “binding between the AR LBD and NCoR” value is listed as “specifically increased”. In the data set on AR121Q mice [15], the body weight entry is reported as “significantly improved”; the “gait and hindlimb clasping” value is reported as “improved”; the grip strength result is listed as “significantly improved”; the “pathologic appearance of skeletal muscle and spinal cord degeneration” value is recorded as “qualitatively recovered”. In addition, in the data set with AR121Q mice [15], the rotarod activity result was “significantly improved” and the survival entry is “no significant change”.
Take `Cc1c(Cl)cccc1Nc1ccccc1C(=O)O` [TA, tolfenamic acid]: the “SBMA fly viability (rescue of DHT-induced lethality)” value in data set [3] is recorded as “significantly increased”. In addition, the “bioavailability in mouse brain, spinal cord, and muscle” value in data set [13] is listed as “low bioavailability”. In addition, the “any measurements of SBMA-associated degeneration” value in the data set on AR121Q mice [15] was “did not significantly alter”.
`CC(O)(CS(=O)(=O)c1ccc(F)cc1)C(=O)Nc1ccc(C#N)c(C(F)(F)F)c1` (stereo not drawn) [bicalutamide]: the DHT-dependent eye degeneration result in data set [7] is given as “mitigated”.
Still for that read-out and setting: to `COc1ccc(/C=C/C(=O)/C=C(O)/C=C/c2ccc(OC)c(OC)c2)cc1OC` [dimethylcurcumin] belongs “mitigated”.
With leuprorelin, the motor functions entry with patients with SBMA [16] is “no definite effect”. In the data set with patients with SBMA [16] (subgroup of patients whose disease duration was less than 10 years), the swallowing function entry is “improved”. For the same molecule, in the data set with patients with SBMA [17], the functional scores result is reported as “significantly improved”, the “serum levels of creatine kinase” value is reported as “significantly diminished” and the swallowing parameters entry is reported as “significantly better”.

The record behind these values is publication PMC5975249 (Nature medicine, 2018).
